A short description of assay [1]: inhibitors of TNFa-induced NFkB p65 translocation, primary screen, imaging, HUVEC, MLSMR starter and 10KST1 sets (AID 438;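 active means inhibition above 20% together with a positive visual image hit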;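 further: compound added about 3h40 before a 20 min TNFalpha stimulation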;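 on inhibition: signal is the nuclear over cytoplasmic p65 intensity ratio per well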). The conditions noted are these: HUVEC TNFa-induced p65 nuclear translocation; cell count: measured here: nuclei count (cytotoxicity indicator), at 2.08 µM; inhibition: at 2 µM, stronger effect = higher value, 0% TNFa-plus-vehicle, 100% no-TNFa wells.
Assay [2] is described as follows: endothelial E-selectin expression blockers – imaging, HUVEC, immunofluorescence, MLSMR starter and 10KST1 sets, primary screen (AID 487;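 active means visually confirmed hit in the image check and inhibition above 20%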;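 on inhibition: signal is fraction of cell area covered by stained E-selectin grains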;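 on nuclei count: 100% = median nuclei count of all wells on the same plate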). The note with it: HUVEC TNFalpha-induced E-selectin immunofluorescence imaging, at 2 µM; inhibition: stronger effect = higher value; nuclei count: measured here: cell number, toxicity.
Assay [3] can be described thus: Primary imaging screen for DUSP6 inhibitors that restore phospho-Erk in transfected HeLa cells, chemical complementation (AID 609;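 active means compounds giving at least 50% inhibition in the cell-based MKP-3 phosphatase rescue imaging test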;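 on inhibition: phospho-Erk level distribution per well compared with pooled transfected vehicle control wells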). The conditions noted are these: HeLa MKP-3 transfected, phospho-Erk imaging KS statistic, at 10 µM, cells stimulated with TPA for 15 min.
The target of assay [4] is Dual specificity protein phosphatase 6 (Homo sapiens) (UniProt Q16828). The assay is described as above. The conditions noted are these: HeLa MKP-3 transfected, phospho-Erk imaging KS statistic; at 10 µM; stronger effect = higher value; cells stimulated with TPA for 15 min.
Assay [5] addresses Voltage-gated potassium channel subunit beta-2 (Rattus norvegicus) (UniProt P62483). The assay can be described thus: inhibitors of rat Kvbeta2 reductase activity – biochemical, NADPH fluorescence, primary screen (AID 622;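 active means fluorescence slope higher than the sample average by over 3 SD, cut at about -0.22 in these data, passing the limit was not always enough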;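 further: slope of raw intensity against log time taken from 70 to 1610 s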). The note with it: recombinant KvBeta, 4-cyanobenzaldehyde reduction, at 10 µM, stronger effect = higher value.
The target is the same in assay [6]. The assay can be described thus: enhancers of rat Kvbeta2 NADPH turnover – biochemical, NADPH fluorescence, primary screen (AID 623;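 active means NADPH fluorescence slope more negative than the mean of all samples by about 3 SD, 99.7% confidence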;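 further: fluorescence intensity change per second fitted from 20 to 320 s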). The conditions noted are these: Recombinant KvBeta, NADPH fluorescence decrease slope, 10 min; at 10 µM; stronger effect = lower value.
In assay [7] the target is Muscarinic acetylcholine receptor M4 (Homo sapiens) (UniProt P08173). Briefly: M4-linked GIRK flux change, two-sided – cell-based, HEK293 M4/GIRK, thallium flux, BTC-AM, M4 allosteric agonist project, primary screen (AID 625;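 active means fluorescence slope after compound addition differing from the mean of all tested samples at 99.7% confidence, mostly higher but some lower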;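 further: thallium influx through GIRK channels coupled to M4 in HEK293 cells with BTC-AM dye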). The conditions noted are these: at 10 µM, actives lie on both sides. The procedure, abridged:
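Material – HEK293 cells with M4 receptor and GIRK channels · Buffer or medium – pH 7.3 thallium assay buffer · Doses – one dose, 10 µM final · Timing – cells overnight at 37 °C, BTC-AM loading 1 h, reads 2 min total · Measured by – kinetic fluorescence with BTC-AM dye · Controls – carbachol and DMSO controls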

Assay [8] in a line: inhibitors of larval lipid processing in zebrafish, primary screen, whole organism, PED6 fluorescence, gall bladder and intestine (AID 686).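 Further: larvae 5 to 7 days old with five fish per well; signal comes from phospholipase A2 cleavage of quenched PED6 carried via bile; overnight exposure to compound and PED6 before scoring.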 The conditions noted are these: Zebrafish larvae PED6 lipid processing, fluorescence scoring; screened at 20 µM (by protocol). A digest of the protocol: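 system = live zebrafish larvae aged 5-7 days, whole organism | probe or stimulus = ingested quenched lipid PED6 at 100 nM | doses = 20 µM single dose | timing = overnight exposure | detection = fluorescence microscopy with visual scoring of gall bladder and intestine | read-out = visual per-well fluorescence inhibition score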

A short description of assay [9]: loss of swimming-algae plug formation – whole organism, Chlamydomonas reinhardtii, WT vs cilia-less mutant, absorbance, 96-well, primary screen (AID 463189;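 active means inhibition at or above 50% relative to wild type and mutant plate controls; inactive means inhibition below 50%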;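 further: 0% = wild type cc124 cells in DMSO and 100% = ciliumless bld1 mutant cells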). The conditions noted are these: Chlamydomonas reinhardtii gravitaxis, OD600 absorbance, 2 days; at 10 µM; stronger effect = higher value.
Where [10] appears, read: measured here: cell density z-score.
Setting [11] is: measured here: nuclear c-Myc green intensity z-score.
The mark [12] stands for this setting: measured here: nuclear pErk red intensity z-score, stronger effect = higher value.

The source made the active and inactive calls.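 How the source made its calls, unless noted: active means a full or partial loss of lipid-probe fluorescence in the fish gall bladder, intestine or both, judged by eye; inactive means no fluorescence loss, or compound toxic to the fish.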

Sequence of Voltage-gated potassium channel subunit beta-2 (Rattus norvegicus) (P62483 whole entry, looked up): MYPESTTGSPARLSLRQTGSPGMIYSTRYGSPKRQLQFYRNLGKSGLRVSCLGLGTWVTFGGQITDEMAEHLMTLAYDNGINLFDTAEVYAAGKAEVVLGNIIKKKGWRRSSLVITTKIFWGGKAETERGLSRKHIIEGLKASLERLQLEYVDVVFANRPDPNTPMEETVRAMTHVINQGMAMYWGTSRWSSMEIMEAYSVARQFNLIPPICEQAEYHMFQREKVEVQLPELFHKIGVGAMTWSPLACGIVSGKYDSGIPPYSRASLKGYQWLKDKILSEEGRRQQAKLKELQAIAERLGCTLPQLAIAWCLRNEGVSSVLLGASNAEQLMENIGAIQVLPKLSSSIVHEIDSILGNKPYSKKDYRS
Sequence of Muscarinic acetylcholine receptor M4 (Homo sapiens) (P08173 whole entry, looked up): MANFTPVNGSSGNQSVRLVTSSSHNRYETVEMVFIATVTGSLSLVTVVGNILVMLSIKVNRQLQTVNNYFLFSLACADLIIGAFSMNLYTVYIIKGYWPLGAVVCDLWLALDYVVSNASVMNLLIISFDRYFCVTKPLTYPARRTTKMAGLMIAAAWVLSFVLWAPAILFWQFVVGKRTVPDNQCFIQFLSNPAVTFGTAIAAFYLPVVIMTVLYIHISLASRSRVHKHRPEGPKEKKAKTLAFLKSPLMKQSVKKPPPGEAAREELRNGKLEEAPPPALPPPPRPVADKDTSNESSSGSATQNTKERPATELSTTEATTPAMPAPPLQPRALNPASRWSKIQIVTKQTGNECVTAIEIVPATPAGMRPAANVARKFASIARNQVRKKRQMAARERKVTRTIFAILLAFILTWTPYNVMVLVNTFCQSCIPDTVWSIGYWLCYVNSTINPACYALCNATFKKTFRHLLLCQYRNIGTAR
Sequence of Dual specificity protein phosphatase 6 (Homo sapiens) (Q16828 whole entry, looked up): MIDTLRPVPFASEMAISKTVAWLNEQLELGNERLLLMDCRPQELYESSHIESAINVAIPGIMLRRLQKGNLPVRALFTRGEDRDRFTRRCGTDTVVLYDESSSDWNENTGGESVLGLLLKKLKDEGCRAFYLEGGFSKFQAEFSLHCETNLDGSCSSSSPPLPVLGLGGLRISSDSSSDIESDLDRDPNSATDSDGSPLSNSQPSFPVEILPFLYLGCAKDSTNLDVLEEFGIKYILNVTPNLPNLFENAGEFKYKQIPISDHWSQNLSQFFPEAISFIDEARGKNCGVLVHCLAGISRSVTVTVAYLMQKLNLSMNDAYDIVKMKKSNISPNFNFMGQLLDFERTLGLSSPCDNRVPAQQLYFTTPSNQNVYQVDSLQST

With `COc1cccc(C=NCCNC(=O)c2nonc2N)c1O`, in [1], the cell count was 517. For the same compound, the inhibition is -4% (inactive) in assay [1], 62.5% (inactive) in assay [2], 7.93% (inactive) in assay [4] and -4.89% (inactive) in assay [9]. The nuclei count in [2] was 169%. In addition, the z-score in assay [3] (setting [10]) is -0.652; in assay [3] (setting [11]), 2.61; in assay [3] (setting [12]) it was -0.971. Further, the fluorescence slope in assay [5] was -0.413 (inactive); in assay [7], 0.00584 (inactive). The NADPH fluorescence slope in [6] is -3.4e-05 (inactive). Moreover, the outcome in [8] was inactive.
Turning to `CCN(CC)c1nc(N2CCOCC2)c(C#N)c2c1CN(C)CC2`, in [1], the cell count amounted to 580. For the same compound, the inhibition was -9.1% (inactive) in assay [1], -116% (inactive) in assay [2], 7.21% (inactive) in assay [4] and 43.3% (inactive) in assay [9]. Further, the nuclei count in assay [2] was determined as 152%. The values for the z-score in assay [3] (setting [10]), in assay [3] (setting [11]) and in assay [3] (setting [12]) were 1.03, -1.51 and 0.0125, respectively. Further, the fluorescence slope in assay [5] was -0.43 (inactive); in [7] it was 0.00408 (inactive). Besides, the NADPH fluorescence slope in [6] was -0.000217 (inactive). For the same compound, in assay [8], the result was inactive.
As for `N#Cc1nc(COc2ccccc2)oc1N1CCCC1`, the cell count in assay [1] was determined as 463. Besides, the inhibition in assay [1] was -4.6% (inactive); in [2], -281% (inactive); in assay [4], 4.37% (inactive); in [9] it was -0.28% (inactive). The nuclei count in assay [2] amounted to 164%. In addition, the z-score is -0.447 in [3] (setting [10]), 1.68 in assay [3] (setting [11]) and 0.969 in assay [3] (setting [12]). The fluorescence slope is -0.42 (inactive) in [5] and 0.00421 (inactive) in assay [7]. In [6], the NADPH fluorescence slope is -4.6e-05 (inactive). Besides, the result in assay [8] was inactive.
In the case of `C=C(C)CC1N(c2cccc(OC)c2)C(=O)[C@@H]2C(C(=O)O)[C@H]3C=C[C@@]12O3` (some centres undefined), the cell count in assay [1] was 628. The inhibition was -15.4% (inactive) in assay [1], 51.9% (inactive) in [2], -7.28% (inactive) in [4] and -0.618% (inactive) in [9]. Also, the nuclei count in assay [2] was 182%. Also, the z-score in [3] (setting [10]) was -0.541; in assay [3] (setting [11]), 1.19; in assay [3] (setting [12]), 1.46. The values for the fluorescence slope in assay [5] and in [7] were -0.49 (inactive) and 0.00494 (inactive), respectively. Besides, the NADPH fluorescence slope in assay [6] is -7.9e-05 (inactive). For the same compound, in assay [8], the compound was called inactive.
Take `CC(C)COc1ccc(C(=O)OCCN2CCOCC2)c(O)c1`: the cell count in assay [1] amounted to 551. Also, the inhibition in [1] is -4.8% (inactive); in assay [2] it was 5.6% (inactive); in assay [4] it was 19.8% (inactive); in [9] it was 20.9% (inactive). The compound further returned a nuclei count in assay [2] of 138%. For the same compound, the z-score in [3] (setting [10]) is 0.333; in assay [3] (setting [11]), -1.8; in [3] (setting [12]), 0.367. In addition, the fluorescence slope in [5] is -0.366 (inactive); in assay [7] it was 0.00568 (inactive). In addition, in assay [6], the NADPH fluorescence slope was -3.7e-07 (inactive). Moreover, the compound was classed as inactive in assay [8].
For `C=CCn1c(-c2ccc(OC)c(OC)c2)n[nH]c1=S`, the cell count in assay [1] was determined as 515. Besides, the inhibition in assay [1] was -3.9% (inactive); in assay [2] it was 9.4% (inactive); in assay [4] it was 5.95% (inactive); in assay [9], 30.5% (inactive). For the same compound, the nuclei count in assay [2] was 150%. Besides, the z-score in assay [3] (setting [10]) was 0.455; in assay [3] (setting [11]), -1.23; in [3] (setting [12]), -0.521. In addition, the fluorescence slope in assay [5] was -0.338 (inactive); in [7], 0.00705 (inactive). Also, in [6], the NADPH fluorescence slope was -3.6e-05 (inactive). Also, the compound was classed as inactive in assay [8].
On to `N#Cc1cc(Oc2cccc3cccnc23)c(-n2nnc3ccccc32)cc1C#N`, for which the cell count in assay [1] was 527. Also, the inhibition in [1] was -0.1% (inactive); in [2] it was -156% (inactive); in assay [4], 6.04% (inactive); in assay [9], 25.9% (inactive). Moreover, in assay [2], the nuclei count came to 145%. Moreover, the values for the z-score in assay [3] (setting [10]), in assay [3] (setting [11]) and in [3] (setting [12]) were 2.59, -0.877 and -1.07, respectively. The fluorescence slope was -0.438 (inactive) in assay [5] and 0.0061 (inactive) in assay [7]. Also, the NADPH fluorescence slope in assay [6] is -2.5e-05 (inactive). For the same compound, the compound was called inactive in assay [8].
Take `CS(=O)(=O)c1ccc2nc(NC(NC(=O)c3ccco3)(C(F)(F)F)C(F)(F)F)sc2c1`: the cell count in [1] was determined as 376. For the same compound, the inhibition was -6.2% (inactive) in [1], 9.6% (inactive) in [2], 3.42% (inactive) in [4] and 2.54% (inactive) in assay [9]. For the same compound, the nuclei count in [2] is 162%. The z-score in [3] (setting [10]) was -0.876; in [3] (setting [11]), 1.31; in assay [3] (setting [12]), 0.831. In addition, the fluorescence slope was -0.451 (inactive) in assay [5] and 0.00497 (inactive) in assay [7]. The NADPH fluorescence slope in assay [6] was -8.9e-05 (inactive). Besides, the result in assay [8] was inactive.
On to `Cc1ccc2cc(CNC(C)(C)C)c(=O)[nH]c2c1`, for which the cell count in [1] came to 632. In addition, the inhibition in assay [1] is -4.2% (inactive); in assay [2] it was -5% (inactive); in assay [4], 7.7% (inactive); in assay [9], 2.56% (inactive). The nuclei count in assay [2] is 141%. The z-score is -0.205 in [3] (setting [10]), -0.75 in [3] (setting [11]) and -0.413 in assay [3] (setting [12]). Moreover, the results for the fluorescence slope in assay [5] and in assay [7] were -0.493 (inactive) and 0.00705 (inactive), respectively. In addition, in assay [6], the NADPH fluorescence slope is -3.2e-05 (inactive). For the same compound, the compound was called inactive in assay [8].
In the case of `Cc1c(C)c2cc(Cl)c(O)c(CN3CCCC(C)C3)c2oc1=O` (centres undefined), in assay [1], the cell count came out at 540. Besides, the inhibition is -4.7% (inactive) in assay [1], 45.7% (inactive) in assay [2], 9.37% (inactive) in [4] and -7.68% (inactive) in assay [9]. The same compound came in with a nuclei count in assay [2] of 94.2%. Also, the z-score is 0.999 in [3] (setting [10]), 0.842 in assay [3] (setting [11]) and -1.58 in assay [3] (setting [12]). The fluorescence slope was -0.0221 (inactive) in [5] and 0.00608 (inactive) in assay [7]. In addition, the NADPH fluorescence slope in [6] is -5.4e-06 (inactive). Besides, in assay [8], the result was inactive.
In the case of `COC(=O)c1ccc(C2/C(=C(\O)c3ccc4c(c3)OCCO4)C(=O)C(=O)N2CCCN(C)C)cc1` (centres undefined), the cell count in assay [1] was determined as 366. In addition, the inhibition is -2.2% (inactive) in assay [1], 1.3% (inactive) in assay [2], 9.82% (inactive) in assay [4] and 25% (inactive) in [9]. In assay [2], this compound returned a nuclei count of 91.5%. Besides, the z-score in [3] (setting [10]) was -1.2; in assay [3] (setting [11]), -0.278; in assay [3] (setting [12]), 0.407. For the same compound, the fluorescence slope in assay [5] is -0.442 (inactive); in assay [7], 0.00519 (inactive). The NADPH fluorescence slope in [6] is -0.000114 (inactive). For the same compound, the call in assay [8] was inactive.
For `C/C(=N\O)C(=O)NCCCn1ccnc1`, the cell count in [1] is 636. Also, the inhibition in [1] was -10.8% (inactive); in [2] it was 26.6% (inactive); in assay [4], -0.233% (inactive); in assay [9] it was -9.7% (inactive). In assay [2], the nuclei count was determined as 94.5%. Further, the z-score in assay [3] (setting [10]) was -0.252; in assay [3] (setting [11]) it was 0.0271; in [3] (setting [12]) it was 0.47. Also, the fluorescence slope was -0.478 (inactive) in assay [5] and 0.00635 (inactive) in assay [7]. Besides, the NADPH fluorescence slope in [6] is -0.000143 (inactive). Besides, the result in assay [8] was inactive.
As to `CCSc1nnc(NC(=O)C(C(F)(F)F)C(F)(F)F)s1`, the cell count in assay [1] was 702. The inhibition is -5% (inactive) in assay [1], -40.7% (inactive) in assay [2], -0.233% (inactive) in [4] and 21.1% (inactive) in assay [9]. The compound further returned a nuclei count in assay [2] of 146%. The z-score in assay [3] (setting [10]) was -0.0594; in [3] (setting [11]) it was -1.31; in assay [3] (setting [12]) it was -1.04. In addition, the fluorescence slope is -0.449 (inactive) in assay [5] and 0.00555 (inactive) in assay [7]. In assay [6], the NADPH fluorescence slope is -4.7e-05 (inactive). In assay [8], the compound was called inactive.

The record behind these values is PubChem BioAssay.
